In ChEMBL document CHEMBL1154599 (J Med Chem, 2009):

How the values were obtained:
[1] = target: T1, Amine oxidase [flavin-containing] B (Rattus norvegicus, UniProt P19643); test: Inhibition of MAO-B from Wistar rat brain by radioenzymatic assay
T1 sequence (P19643 whole entry): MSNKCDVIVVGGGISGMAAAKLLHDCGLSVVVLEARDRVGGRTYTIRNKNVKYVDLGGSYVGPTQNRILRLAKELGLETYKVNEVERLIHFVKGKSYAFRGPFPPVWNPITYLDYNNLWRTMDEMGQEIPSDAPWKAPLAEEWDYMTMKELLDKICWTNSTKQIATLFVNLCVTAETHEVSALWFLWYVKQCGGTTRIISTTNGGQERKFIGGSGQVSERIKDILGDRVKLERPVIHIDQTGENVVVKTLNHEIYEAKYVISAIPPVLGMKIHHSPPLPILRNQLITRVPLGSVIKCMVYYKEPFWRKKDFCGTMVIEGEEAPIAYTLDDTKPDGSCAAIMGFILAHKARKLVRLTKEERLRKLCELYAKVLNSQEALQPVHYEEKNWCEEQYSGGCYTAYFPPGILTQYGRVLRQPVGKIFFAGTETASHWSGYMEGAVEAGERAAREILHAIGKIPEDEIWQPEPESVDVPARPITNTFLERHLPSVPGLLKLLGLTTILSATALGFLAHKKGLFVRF
Procedure, shortened: (§1)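 Crude mitochondrial fraction from male Wistar rat brain (150-175 g), 500 μg protein in 0.1 M phosphate pH 7.40. Preincubated 30 min at 37 °C with compound. Substrate then added: [14C]5-HT 5 μM for 30 min (MAO-A) or [14C]PEA 0.5 μM for 10 min (MAO-B), 37 °C. Stopped with acid, deaminated metabolites extracted into ether or toluene, counted by scintillation.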

Rattus norvegicus = organism: Rattus norvegicus; test: Selectivity index, ratio of IC50 for rat MAO-A to IC50 for rat MAO-B
Procedure, shortened: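 Ratio of IC50 values from rat brain mitochondrial radioenzymatic assays: MAO-A with [14C]5-HT 5 μM, 30 min, and MAO-B with [14C]PEA 0.5 μM, 10 min. Both after 30 min preincubation with compound at 37 °C.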

[2] = target: T2, Amine oxidase [flavin-containing] A (Rattus norvegicus, UniProt P21396); test: Inhibition of MAO-A from Wistar rat brain by radioenzymatic assay; procedure, shortened: as §1
T2 sequence (P21396 whole entry): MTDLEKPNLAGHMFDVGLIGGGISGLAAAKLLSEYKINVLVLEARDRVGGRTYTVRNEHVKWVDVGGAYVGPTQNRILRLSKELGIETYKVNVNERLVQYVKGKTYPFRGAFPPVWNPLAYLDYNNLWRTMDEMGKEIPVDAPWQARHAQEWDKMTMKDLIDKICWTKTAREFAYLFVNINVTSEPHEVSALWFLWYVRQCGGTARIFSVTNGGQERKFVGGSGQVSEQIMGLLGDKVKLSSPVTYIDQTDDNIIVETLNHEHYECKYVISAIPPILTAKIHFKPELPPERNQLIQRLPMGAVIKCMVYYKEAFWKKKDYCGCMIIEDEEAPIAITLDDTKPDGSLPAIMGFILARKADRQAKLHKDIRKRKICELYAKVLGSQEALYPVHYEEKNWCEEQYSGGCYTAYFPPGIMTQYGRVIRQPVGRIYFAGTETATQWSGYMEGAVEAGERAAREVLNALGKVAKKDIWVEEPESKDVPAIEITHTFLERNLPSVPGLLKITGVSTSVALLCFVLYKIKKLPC

[3] = target: T2, Amine oxidase [flavin-containing] A; test: Inhibition of MAO-A from Wistar rat brain at 10 uM by radioenzymatic assay
[4] = Permeability across PAMPA membrane assessed as retention at 617 uM by HDM-PAMPA assay; assay type: ADME
Procedure, shortened: (§2)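 HDM-PAMPA on polycarbonate filters coated with hexadecane (applied in hexane, which was evaporated). Donor at 617 μM in 0.1 M phosphate pH 6.8 with 5% DMSO, same pH in donor and acceptor. Incubated 5 h at room temperature with shaking at 75 rpm. Compartments quantified by HPLC. Pe, retention R and CA(t)/CD(0) calculated by equations 1-2. Quadruplicate.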

[5] = Permeability across PAMPA membrane assessed as amount of drug reaching acceptor compartment at 617 uM by HDM-PAMPA assay; assay type: ADME; procedure, shortened: as §2
[6] = Permeability across PAMPA membrane assessed as permeability coefficient at 617 uM by HDM-PAMPA assay; assay type: ADME; procedure, shortened: as §2
[7] = Octanol-water partition coefficient, log P calculated with Bioloom (BioByte)

SMILES	IC50 [1]	Ratio IC50 (Rattus norvegicus)	IC50 [2]	also measured
NC(=O)[C@@H]1CCCN1c1cc(=O)oc2cc(OCc3ccccc3)ccc12	16100 nM	6	99800 nM	–
NC(=O)Cc1cc(=O)oc2cc(OCc3ccncc3)ccc12	2000 nM	13	26500 nM	–
CN(C)Cc1cc(=O)oc2cc(OCc3ccccc3)ccc12	1800 nM	56	100000 nM	–
C[C@H](NCc1cc(=O)oc2cc(OCc3ccccc3)ccc12)C(N)=O	1800 nM	13	22700 nM	–
NCc1cc(=O)oc2cc(OCc3ccccc3)ccc12	21 nM	210	4400 nM	–
NNC(=O)Cc1cc(=O)oc2cc(OCc3cccc(Cl)c3)ccc12	90 nM	28	2500 nM	–
NC(=O)Cc1cc(=O)oc2cc(OCc3cccc(O)c3)ccc12	1000 nM	4	4270 nM	–
NC(=O)Cc1cc(=O)oc2cc(OCc3cccnc3)ccc12	1300 nM	16	21000 nM	–
NCCNC(=O)Cc1cc(=O)oc2cc(OCc3cccc(Cl)c3)ccc12	> 10000 nM	–	> 100000 nM	–
Cc1cc(=O)oc2cc(OCc3cccc(Cl)c3)ccc12	–	–	–	permeability [4]: 72%; permeability [5]: 3.7%; log Pe [6]: -4.13 cm/s; logP [7]: 4.73
NC(=O)Cc1cc(=O)oc2cc(OCc3cccc(Cl)c3)ccc12	30 nM	867	26000 nM	–
CC(C(N)=O)c1cc(=O)oc2cc(OCc3cccc(F)c3)ccc12 (racemic)	100 nM	20	2000 nM	–
NCCc1cc(=O)oc2cc(OCc3cccc(Cl)c3)ccc12	–	127	–	–
CN(C)C(=O)Cc1cc(=O)oc2cc(OCc3cccc(Cl)c3)ccc12	–	> 2400	–	–
CCCCN(C)C(=O)Cc1cc(=O)oc2cc(OCc3cccc(Cl)c3)ccc12	> 10000 nM	–	> 100000 nM	–
CNC(=O)Cc1cc(=O)oc2cc(OCc3ccccc3)ccc12	15 nM	187	2800 nM	–
NC(=O)[C@@H]1CCCN1Cc1cc(=O)oc2cc(OCc3cccc(F)c3)ccc12	850 nM	> 117	> 100000 nM	–
CNCc1cc(=O)oc2cc(OCc3ccc4c(c3)OCO4)ccc12	20 nM	270	5400 nM	–
NC(=O)[C@@H]1CCCN1c1cc(=O)oc2cc(OCc3cccc(Cl)c3)ccc12	9600 nM	–	–	inhibition at 10 µM [3]: 5%
CNCCc1cc(=O)oc2cc(OCc3cccc(Cl)c3)ccc12	–	247	–	–
CN(C)Cc1cc(=O)oc2cc(OCc3cccc(Cl)c3)ccc12	1120 nM	45	50800 nM	–
CN(C)Cc1cc(=O)oc2cc(OCc3cccc(F)c3)ccc12	510 nM	> 196	> 100000 nM	–

Second part, led by results:

IC50 [1]	Ratio IC50 (Rattus norvegicus)	IC50 [2]	SMILES	also measured
210 nM	–	–	C[C@H](Nc1cc(=O)oc2cc(OCc3cccc(Cl)c3)ccc12)C(N)=O	inhibition at 10 µM [3]: 35%
100 nM	63	6260 nM	CC(C(N)=O)c1cc(=O)oc2cc(OCc3ccccc3)ccc12 (racemic)	–
–	1400	–	NC(=O)Cc1cc(=O)oc2cc(OCc3cccc(F)c3)ccc12	–
15 nM	133	2000 nM	NCc1cc(=O)oc2cc(OCc3cccc(Cl)c3)ccc12	–
3800 nM	24	91000 nM	CC(C)NCc1cc(=O)oc2cc(OCc3cccc(F)c3)ccc12	–
230 nM	0.9	200 nM	N#CCc1cc(=O)oc2cc(OCc3ccccc3)ccc12	–
680 nM	147	100000 nM	C[C@H](Nc1cc(=O)oc2cc(OCc3ccccc3)ccc12)C(N)=O	–
3600 nM	> 28	> 100000 nM	O=c1cc(CNCc2ccccc2)c2ccc(OCc3cccc(Cl)c3)cc2o1	–
–	36	1440 nM	NNC(=O)Cc1cc(=O)oc2cc(OCc3ccccc3)ccc12	–
400 nM	58	23100 nM	CN(C)C(=O)Cc1cc(=O)oc2cc(OCc3ccccc3)ccc12	–
28 nM	550	15400 nM	CNCc1cc(=O)oc2cc(OCc3ccccc3)ccc12	–
24 nM	21	500 nM	CNC(=O)Cc1cc(=O)oc2cc(OCc3cccc(Cl)c3)ccc12	–
100 nM	226	22600 nM	CCNCc1cc(=O)oc2cc(OCc3cccc(F)c3)ccc12	–
5000 nM	> 20	> 100000 nM	O=C(Cc1cc(=O)oc2cc(OCc3cccc(Cl)c3)ccc12)NCc1ccccc1	–
> 10000 nM	–	> 100000 nM	CCCCNC(=O)Cc1cc(=O)oc2cc(OCc3cccc(Cl)c3)ccc12	–
18 nM	–	–	CNCc1cc(=O)oc2cc(OCc3cccc(F)c3)ccc12	–
460 nM	56	25900 nM	CN(C)CCc1cc(=O)oc2cc(OCc3ccccc3)ccc12	–
2400 nM	> 42	> 100000 nM	NC(=O)[C@H](CO)Nc1cc(=O)oc2cc(OCc3cccc(Cl)c3)ccc12	–
8000 nM	> 13	> 100000 nM	CN(Cc1ccccc1)Cc1cc(=O)oc2cc(OCc3cccc(Cl)c3)ccc12	–
380 nM	92	35000 nM	NC(=O)[C@@H]1CCCN1Cc1cc(=O)oc2cc(OCc3ccccc3)ccc12	–
200 nM	40	8000 nM	NC(=O)Cc1cc(=O)oc2cc(OCc3ccccc3)ccc12	–
16 nM	29	470 nM	N#CCc1cc(=O)oc2cc(OCc3cccc(Cl)c3)ccc12	–
